The values below come from ChEMBL document CHEMBL1146868, “Design, synthesis, and biophysical and biological evaluation of a series of pyrrolobenzodiazepine-poly(N-methylpyrrole) conjugates” (J Med Chem, 2006).

As a reminder, the GI50 is the concentration that inhibits growth by half. In general, TGI refers to the concentration giving total growth inhibition. As usually defined, the inhibition is how much of the control response was suppressed. Low readings indicate a weak effect, high ones a strong effect.

In one series the test system is K562. Description: Cytotoxicity against human K562 cell line after 96 hrs by MTT assay. Format: functional. The settings on record: K562, 96 h. Background: Formazan colour is commonly taken as a measure of viable cells.
Series [1] concerns Panel NCI-60 (60 carcinoma cell lines). Briefly: Cytotoxicity against human NCI60 cell line […]. It counts as functional. The settings on record: for CC50: read-out: LC50 (the source's name).
In series [2] the test system is MCF7. Briefly: Uptake in human MCF7 cells at 100 uM after 24 hrs. Format: ADME, cell-based. Conditions: mcf7, 24 h; call rule not given here. The method in brief: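 MCF-7 cells were exposed to the conjugates for 24 h, at up to 100 µM. Cellular and nuclear uptake was assessed from intrinsic fluorescence.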
Another series relates to Nucleic Acid. Description: Inhibition of DNA transcription at 5 uM. It counts as functional. A digest of the protocol:
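In vitro transcription of a DNA template by a viral RNA polymerase. Read-out is the sites where transcription stops and the amount of full-length 266-nt transcript. Activity is expressed as 50% inhibition of full-length transcript synthesis.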

Series [3] concerns MCF7. Description: Uptake in human MCF7 cells after <1 hr. It counts as ADME, cell-based. The settings on record: mcf7, 1 h.

In the series on K562, `C=C1C[C@H]2C=Nc3cc(OCCCOc4cc5c(cc4OC)C(=O)N4CC(=C)C[C@H]4C=N5)c(OC)cc3C(=O)N2C1` [SJG-136] showed a GI50 of 3.8 nM. Also, in series [1], the GI50 was found to be 7.4 nM, the TGI stood at 87.1 nM and the CC50 is 562 nM.

Turning to `COC(=O)c1cc(NC(=O)c2cc(NC(=O)CCCOc3cc4c(cc3OC)C(=O)N3CCC[C@H]3C=N4)cn2C)cn1C`, the Drug uptake entry in the series with MCF7 [2] is reported as “Active”. The same compound had a GI50 with K562 of 7.1 nM. In addition, in series [1], halving of growth (GI50) required 11 nM, the TGI was 120 nM and the CC50 is 10000 nM. The inhibition with Nucleic Acid is 50%.

Consider `COC(=O)c1cc(NC(=O)c2cc(NC(=O)c3cc(NC(=O)CCCOc4cc5c(cc4OC)C(=O)N4CCC[C@H]4C=N5)cn3C)cn2C)cn1C`, for which the Drug uptake entry in the series on MCF7 [2] is reported as “Active”. For the same compound, the GI50 in the series with K562 is 41 nM. Besides, in series [1], growth was halved (GI50) at 15 nM, the TGI amounted to 32 nM and the CC50 amounted to 1070 nM. Also, the inhibition with Nucleic Acid was 50%.

Consider `COC(=O)c1cc(NC(=O)c2cc(NC(=O)c3cc(NC=O)cn3C)cn2C)cn1C`, for which the concentration for 50% growth inhibition (GI50) with K562 was above 10000 nM. Besides, in series [1], the GI50 was 16600 nM, total growth inhibition (TGI) required 44700 nM and the CC50 was 85100 nM.

Compound `COC(=O)c1cc(NC(=O)c2cc(NC(=O)c3cc(NC(=O)CCCOc4cc5c(cc4OC)C(=O)N4CCC[C@H]4C(=O)N5)cn3C)cn2C)cn1C` yielded a GI50 in the series on K562 above 10000 nM. In addition, in series [1], the GI50 amounted to 49000 nM, the TGI is above 50000 nM and the CC50 is above 50000 nM.

As for `COC(=O)c1cc(NC(=O)c2cc(NC(=O)c3cc(NC(=O)c4cc(NC(=O)CCCOc5cc6c(cc5OC)C(=O)N5CCC[C@H]5C=N6)cn4C)cn3C)cn2C)cn1C`, in the series with MCF7 [2], the Drug uptake result was “Active”. The compound further came in with a GI50 in the series with K562 of 47 nM. In series [1], the GI50 turned out to be 7 nM, net growth stopped (TGI) at 18 nM and the CC50 is 1510 nM. In addition, in the series with Nucleic Acid, the inhibition came out at 50%.

Compound `COC(=O)CCCOc1cc2c(cc1OC)C(=O)N1CCC[C@H]1C=N2` returned a GI50 with K562 of 526 nM. Moreover, in series [1], growth was halved (GI50) at 1740 nM, the TGI amounted to 11800 nM and the CC50 was determined as 46800 nM.

`COC(=O)c1cc(NC(=O)c2cc(NC(=O)c3cc(NC(=O)CCOc4cc5c(cc4OC)C(=O)N4CCC[C@H]4C=N5)cn3C)cn2C)cn1C` had a GI50 with K562 of 346 nM. In series [1], halving of growth (GI50) required 47 nM, total growth inhibition (TGI) required 1760 nM and the CC50 was determined as 56200 nM.

For `COC(=O)c1cc(NC(=O)CCCOc2cc3c(cc2OC)C(=O)N2CCC[C@H]2C=N3)cn1C`, the Drug uptake entry in the series on MCF7 [3] is on record as “Active”. Moreover, growth in the series on K562 was halved (GI50) at 51 nM. For the same compound, in series [1], the GI50 was determined as 47 nM, total growth inhibition (TGI) required 323 nM and the CC50 was 11500 nM. In addition, the inhibition in the series on Nucleic Acid was determined as 50%.

Turning to `COC(=O)c1cc(NC(=O)c2cc(NC(=O)c3cc(NC(=O)CCCN(C)C)cn3C)cn2C)cn1C`, in the series with K562, the GI50 was above 10000 nM. Further, in series [1], the GI50 worked out at 72400 nM, the TGI is above 100000 nM and the CC50 was above 100000 nM.

For `COC(=O)c1cc(NC(=O)c2cc(NC(=O)c3cc(NC(=O)c4cc(NC(=O)c5cc(NC(=O)CCCOc6cc7c(cc6OC)C(=O)N6CCC[C@H]6C=N7)cn5C)cn4C)cn3C)cn2C)cn1C`, in the series on MCF7 [2], the Drug uptake result is “Active”. Further, growth in the series on K562 was halved (GI50) at 83 nM. Further, in series [1], the GI50 worked out at 9 nM, total growth inhibition (TGI) required 29 nM and the CC50 is 1260 nM. The inhibition in the series with Nucleic Acid was 50%.

In the case of `COC(=O)c1cc(NC(=O)c2cc(NC(=O)c3cc(NC(=O)c4cc(NC(=O)c5cc(NC(=O)c6cc(NC(=O)CCCOc7cc8c(cc7OC)C(=O)N7CCC[C@H]7C=N8)cn6C)cn5C)cn4C)cn3C)cn2C)cn1C`, the Drug uptake entry with MCF7 [2] is given as “Active”. Besides, the GI50 with K562 was 30 nM. Further, in series [1], the GI50 came out at 8 nM, net growth stopped (TGI) at 54 nM and the CC50 was 1900 nM. Further, in the series on Nucleic Acid, the inhibition stood at 50%.
